# Data from ChEMBL document CHEMBL2424543, “Enantioselective effects of (+)- and (-)-citronellal on animal and plant microtubules” (J Nat Prod, 2013).
# Active and inactive are the calls of the source. No cut-off for these calls is given here.
# Assays:
# REF52 [1] = experiment: Induction of microtubule depolymerization in rat REF52 cells at 27.5 to 55 uM after 30 mins by fluorescence assay relative to control; format: cell-based
# REF52 [2] = experiment: Induction of microtubule depolymerization in rat REF52 cells assessed as decrease in fluorescence associated with fibers at 27.5 uM incubated for 5 to 30 mins measured after 30 mins relative to control; format: cell-based; parameters: scale not given: the % may be the effect or the level left
# Arabidopsis thaliana [3] = experiment: Effect on GFP-talin-tagged actin dynamics in Arabidopsis thaliana (L.) Heynh at 25 uM after 10 mins by confocal microscopic analysis
# How it was run: (§1)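 GFP-talin (actin marker) Arabidopsis Columbia seedlings were raised on MS medium with 4 days of dark stratification at 4 °C, then grown at 24 °C under a 16/8 h photoperiod. Cotyledons of 7-day-old seedlings were treated with 25 μM for 10 min. Actin fiber organization and dynamics were followed by confocal time-lapse imaging.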
# REF52 [4] = experiment: Induction of microtubule depolymerization in rat REF52 cells after 30 mins by fluorescence assay; format: cell-based
# Arabidopsis thaliana [5] = experiment: Effect on GFP-talin-tagged actin organization in Arabidopsis thaliana (L.) Heynh at 25 uM after 10 mins by confocal microscopic analysis; how it was run: as §1
# [6] = biological target: Tubulin beta-6 chain (Arabidopsis thaliana) (UniProt P29514); experiment: Effect on GFP-tagged tubulin beta6 polymerization in Arabidopsis thaliana (L.) Heynh assessed as growth of leading end at 25 uM after 10 mins by confocal microscopic analysis (reference value: 5.79 +/- 1.15 um/min)
# Tubulin beta-6 chain (Arabidopsis thaliana), sequence (P29514 whole entry): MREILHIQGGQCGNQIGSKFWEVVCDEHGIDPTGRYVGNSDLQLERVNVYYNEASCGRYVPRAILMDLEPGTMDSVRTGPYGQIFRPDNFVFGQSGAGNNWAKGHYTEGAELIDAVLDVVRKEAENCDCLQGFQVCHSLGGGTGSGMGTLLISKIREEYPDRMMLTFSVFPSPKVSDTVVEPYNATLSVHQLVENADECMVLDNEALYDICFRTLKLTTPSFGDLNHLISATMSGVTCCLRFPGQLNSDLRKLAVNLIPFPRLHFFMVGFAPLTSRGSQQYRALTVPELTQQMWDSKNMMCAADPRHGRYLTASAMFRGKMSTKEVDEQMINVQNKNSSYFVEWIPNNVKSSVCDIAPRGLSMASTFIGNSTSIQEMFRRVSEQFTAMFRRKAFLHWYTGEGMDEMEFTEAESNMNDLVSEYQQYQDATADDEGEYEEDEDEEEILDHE
# [7] = biological target: Tubulin beta-6 chain (Arabidopsis thaliana) (UniProt P29514); experiment: Effect on GFP-tagged tubulin beta6 polymerization in Arabidopsis thaliana (L.) Heynh assessed as shorten leading end at 25 uM after 10 mins by confocal microscopic analysis (reference value: 15.43 +/- 5.37 um/min)
# HeLa [8] = experiment: Induction of microtubule depolymerization in human HeLa cells at 27.5 uM after 30 mins by fluorescence assay; format: cell-based
# How it was run: (§2)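 HeLa or Ref52 cells were grown in DMEM with 10% fetal calf serum at 37 °C/5% CO2. Compound was dissolved in DMSO and diluted in serum-free DMEM. Cells were permeabilized and fixed in paraformaldehyde/Triton X-100. MTs were immunostained with DM1A plus an Alexa 488 secondary, and actin was stained with Alexa 555-phalloidin. Cells were examined by confocal microscopy.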
# REF52 [9] = experiment: Induction of microtubule depolymerization in rat REF52 cells at 27.5 uM by fluorescence assay; format: cell-based; conditions: TDE = time-dependent effect
# [10] = biological target: Tubulin beta-6 chain (Arabidopsis thaliana) (UniProt P29514); experiment: Effect on GFP-tagged tubulin beta6 polymerization in Arabidopsis thaliana (L.) Heynh assessed as growth of lagging end at 25 uM after 10 mins by confocal microscopic analysis (reference value: 3.54 +/- 2.48 um/min)
# REF52 [11] = experiment: Effect on actin depolymerization in rat REF52 cells at 27.5 uM after 30 mins by fluorescence assay; format: cell-based; how it was run: as §2
# REF52 [12] = experiment: Induction of microtubule depolymerization in rat REF52 cells at 27.5 uM after 30 mins by fluorescence assay; format: cell-based
# Bos taurus [13] = species on record: Bos taurus; experiment: Inhibition of rhodamine-labeled bovine brain tubulin polymerization assessed as shorter microtubules at 20 uM after 20 mins by fluorescence microscopic analysis relative to control; values are per cent of control
# [14] = biological target: Tubulin beta-6 chain (Arabidopsis thaliana) (UniProt P29514); experiment: Effect on GFP-tagged tubulin beta6 polymerization in Arabidopsis thaliana (L.) Heynh assessed as shorten lagging end at 25 uM after 10 mins by confocal microscopic analysis (reference value: 3.57 +/- 2.33 um/min)
# Bos taurus [15] = species on record: Bos taurus; experiment: Inhibition of rhodamine-labeled bovine brain tubulin polymerization assessed as number of microtubules at 20 uM after 20 mins by fluorescence microscopic analysis relative to control; values are per cent of control
# HeLa [16] = experiment: Effect on actin depolymerization in human HeLa cells at 27.5 uM after 30 mins by fluorescence assay; format: cell-based; how it was run: as §2
# [17] = biological target: Tubulin beta-6 chain (Arabidopsis thaliana) (UniProt P29514); experiment: Effect on GFP-tagged tubulin beta6 polymerization in Arabidopsis thaliana (L.) Heynh at 25 uM after 10 mins by confocal microscopic analysis
# REF52 [18] = experiment: Induction of microtubule depolymerization in rat REF52 cells at 6.9 to 13.8 uM after 30 mins by fluorescence assay relative to control; format: cell-based
# Bos taurus [19] = species on record: Bos taurus; experiment: Inhibition of rhodamine-labeled bovine brain tubulin polymerization assessed as shorter microtubules at 20 uM after 20 mins by fluorescence microscopic analysis relative to control
# How it was run: (§3)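 Purified bovine brain tubulin mixed with rhodamine-tubulin and GTP was polymerized in MRB80 (80 mM PIPES/KOH pH 6.8, 1 mM MgCl2, 1 mM EGTA) plus 6% glycerol, with 20 μM compound or 0.01% DMSO. Incubation was 20 min at 37 °C, stopped with 0.5% glutaraldehyde. MT number and total length were measured by wide-field fluorescence microscopy. Data are average ± SE, compared by Scheffe's test.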
# Bos taurus [20] = species on record: Bos taurus; experiment: Inhibition of rhodamine-labeled bovine brain tubulin polymerization assessed as number of microtubules at 20 uM after 20 mins by fluorescence microscopic analysis relative to control; how it was run: as §3
# REF52 [21] = experiment: Induction of microtubule depolymerization in rat REF52 cells at 27.5 uM after 5 to 30 mins by fluorescence assay relative to control; format: cell-based
# REF52 [22] = experiment: Effect on actin depolymerization in rat REF52 cells assessed as effect on ratio of soluble to insoluble protein fraction at 0.1 uM after 30 mins by Western blot analysis; format: cell-based
# How it was run: (§4)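 Ref52 rat embryonic fibroblasts grown in DMEM with 10% FCS at 37 °C/5% CO2 and dosed for 30 min in serum-free DMEM. Triton X-100 fractionation: 3 min extraction at room temperature in 50 mM MES pH 6.8 with 2.5 mM EGTA, 5 mM MgCl2 and 0.5% Triton. Equal volumes of soluble and insoluble fractions run on SDS-PAGE. Western blot with anti-tubulin DM1A and anti-actin C4, HRP chemiluminescence, band densitometry. Four independent experiments.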
# REF52 [23] = experiment: Induction of microtubule depolymerization in rat REF52 cells at 0.1 uM after 30 mins by fluorescence assay; format: cell-based
# How it was run: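 Ref52 cells in serum-free DMEM, treated 30 min. Permeabilized with 3% paraformaldehyde and 0.5% Triton X-100, then fixed in 3% paraformaldehyde plus 1% glutaraldehyde, quenched with borohydride. Stained with anti-tubulin DM1A and Alexa 488 secondary, imaged by confocal microscopy. FiberScore gives total fluorescence associated with fibers. Mean ± standard error, Scheffe's test at p < 0.05.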
# REF52 [24] = experiment: Induction of microtubule depolymerization in rat REF52 cells assessed as […] in ratio of soluble to insoluble tubulin fraction at 0.1 uM after 30 mins by Western blot analysis; format: cell-based; how it was run: as §4
# REF52 [25] = experiment: Induction of microtubule depolymerization in rat REF52 cells at 2 uM after 30 mins by fluorescence assay; format: cell-based
SMILES,Activity (REF52 [1]),Activity (Arabidopsis thaliana [3]),Activity (REF52 [4]),Activity (Arabidopsis thaliana [5]),Activity [6],Activity [7],Activity (HeLa [8]),Activity (REF52 [9]),Activity [10],Activity (REF52 [11]),Activity (REF52 [12]),Activity [14],Activity (HeLa [16]),Activity [17],Activity (REF52 [23]),further results
CC(C)=CCC[C@@H](C)CC=O,20%,inactive,Dose-dependent effect,inactive,0 um/min,0 um/min,Active,tde,0 um/min,inactive,Active,0 um/min,inactive,Active,–,Activity (REF52 [2]): 20%; residual activity (Bos taurus [13]): 30%; residual activity (Bos taurus [15]): 40%
CC(C)=CCC[C@H](C)CC=O,50%,inactive,Dose-dependent effect,inactive,5.94 um/min,14.6 um/min,inactive,tde,1.66 um/min,inactive,inactive,7.48 um/min,inactive,inactive,–,Activity (REF52 [18]): inactive; inhibition (Bos taurus [19]): inactive; inhibition (Bos taurus [20]): inactive; Activity (REF52 [21]): 60%
COc1cc2c(c(OC)c1OC)-c1ccc(OC)c(=O)cc1[C@@H](NC(C)=O)CC2,–,–,–,–,–,–,–,–,–,–,–,–,–,–,Active,Activity (REF52 [22]): inactive; Activity (REF52 [24]): Active
CC[C@]1(O)C[C@@H]2CN(CCc3c([nH]c4ccccc34)[C@@](C(=O)OC)(c3cc4c(cc3OC)N(C)[C@H]3[C@@](O)(C(=O)OC)[C@H](OC(C)=O)[C@]5(CC)C=CCN6CC[C@]43[C@@H]65)C2)C1,–,–,–,–,–,–,–,–,–,–,–,–,–,–,Active,–
CC(=O)O[C@H]1C(=O)[C@@]2(C)[C@H]([C@H](OC(=O)c3ccccc3)[C@]3(O)C[C@H](OC(=O)[C@H](O)[C@@H](NC(=O)c4ccccc4)c4ccccc4)C(C)=C1C3(C)C)[C@]1(OC(C)=O)CO[C@@H]1C[C@@H]2O,–,–,–,–,–,–,–,–,–,–,–,–,–,–,–,Activity (REF52 [25]): Active
